Series [1] concerns Pseudomonas aeruginosa. Put plainly: Antimicrobial activity against Pseudomonas aeruginosa PAO1. In kind it is functional. The method in brief:
(§1)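 Microtiter broth dilution in brain heart infusion (BHI). Cells were grown overnight at 37°C in BHI broth and diluted in the same medium. Serial peptide dilutions were inoculated to a final 5 x 10^5 CFU/ml and incubated at 37°C for 24 h. The MIC is the lowest peptide concentration that inhibited growth.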

Series [2] concerns Pseudomonas aeruginosa. Put plainly: Antimicrobial activity against Pseudomonas aeruginosa WR5. In kind it is functional. The procedure, abridged: as §1
The subject of series [3] is Pseudomonas aeruginosa. Kind of series: Antimicrobial activity against Pseudomonas aeruginosa PAK. The class given is functional. The method in brief:
as §1

Series [4] in a line: Toxicity against human erythrocytes assessed as increase in hemolytic activity after 18 hrs relative to V13KL peptide. The class given is cell-based. Particulars: erythrocyte.
Series [5] has as its system Pseudomonas aeruginosa. Put plainly: Antimicrobial activity against Pseudomonas aeruginosa M2. The class given is functional. The procedure, abridged:
as §1

Series [6] is described as follows: Toxicity against human erythrocytes assessed as hemolysis after 18 hrs. In kind it is cell-based. Particulars: erythrocyte. The method in brief: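 Unlysed cells were removed by centrifugation (800 x g), and hemoglobin release was read at 570 nm. The MHC is the maximal concentration causing no hemolysis. Control was 1% erythrocytes without peptide.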
The subject of series [7] is Pseudomonas aeruginosa. Kind of series: Antimicrobial activity against Pseudomonas aeruginosa CP204. The class given is functional. The method in brief:
as §1

Series [8] concerns Pseudomonas aeruginosa. Put plainly: Antimicrobial activity against Pseudomonas aeruginosa PA14. The class given is functional. The procedure, abridged:
as §1

Series [9] can be described thus: Toxicity against human erythrocytes assessed as hemolysis at 500 ug/ml after 18 hrs. Particulars: erythrocyte.

≈ marks a conversion by molar mass, not a printed value. Some results are limits rather than exact numbers.

As for `CC[C@H](C)[C@H](NC(=O)[C@H](CC(C)C)NC(=O)[C@H](CCCCN)NC(=O)[C@H](CC(C)C)NC(=O)[C@H](C)NC(=O)[C@@H](NC(=O)[C@H](Cc1c[nH]cn1)NC(=O)[C@H](CC(C)C)NC(=O)[C@@H](NC(=O)[C@@H](NC(=O)[C@H](CCCCN)NC(=O)[C@H](CCCCN)NC(=O)[C@H](CC(C)C)NC(=O)[C@H](CO)NC(=O)[C@H](CCCCN)NC(=O)[C@H](Cc1ccccc1)NC(=O)[C@@H](NC(=O)[C@H](CCCCN)NC(=O)[C@H](CC(C)C)NC(=O)[C@H](Cc1ccccc1)NC(=O)[C@H](CO)NC(=O)[C@H](CCCCN)NC(=O)[C@H](Cc1c[nH]c2ccccc12)NC(=O)[C@H](CCCCN)NC(C)=O)[C@@H](C)O)[C@@H](C)O)C(C)C)[C@@H](C)O)C(=O)N[C@@H](CO)C(=O)N[C@@H](CO)C(N)=O`, the MIC in series [1] is 15.6 µg/mL (≈ 5.07 µM); in series [2], 250 µg/mL (≈ 81.3 µM); in series [3] it was 15.6 µg/mL (≈ 5.07 µM); in series [5], 31.3 µg/mL (≈ 10.2 µM); in series [7], 7.8 µg/mL (≈ 2.54 µM); in series [8], 62.5 µg/mL (≈ 20.3 µM). The Activity in [4] is 16. Further, the “Maximal concentration causing no hemolysis (MHC)” value in [6] stood at 15.6 µg/mL.
In the case of `CC[C@H](C)[C@H](NC(=O)[C@H](C)NC(=O)[C@H](CCCCN)NC(=O)[C@H](CC(C)C)NC(=O)[C@H](C)NC(=O)[C@@H](NC(=O)[C@H](Cc1cnc[nH]1)NC(=O)[C@H](CC(C)C)NC(=O)[C@@H](NC(=O)[C@@H](NC(=O)[C@H](CCCCN)NC(=O)[C@H](CCCCN)NC(=O)[C@H](C)NC(=O)[C@H](CO)NC(=O)[C@H](CCCCN)NC(=O)[C@H](Cc1ccccc1)NC(=O)[C@@H](NC(=O)[C@H](CCCCN)NC(=O)[C@H](CC(C)C)NC(=O)[C@H](Cc1ccccc1)NC(=O)[C@H](CO)NC(=O)[C@H](CCCCN)NC(=O)[C@H](Cc1c[nH]c2ccccc12)NC(=O)[C@H](CCCCN)NC(C)=O)[C@@H](C)O)[C@@H](C)O)C(C)C)[C@@H](C)O)C(=O)N[C@@H](CO)C(=O)N[C@@H](CO)C(N)=O`, the MIC in [1] was 31.3 µg/mL (≈ 10.5 µM); in series [2], 250 µg/mL (≈ 83.6 µM); in series [3] it was 125 µg/mL (≈ 41.8 µM); in series [5] it was 31.3 µg/mL (≈ 10.5 µM); in [7], 7.8 µg/mL (≈ 2.61 µM); in series [8], 62.5 µg/mL (≈ 20.9 µM). The results for the Activity entry in [9] and in series [4] were “Non-toxic” and 1, respectively. The “Maximal concentration causing no hemolysis (MHC)” value in series [6] turned out to be 250 µg/mL.
Take “Ac-KWKSFLKTFKSAKKTVLHTALKLISS-NH2 [listing 1 of 2 here]”: the Activity in series [4] is reported as 4. The “Maximal concentration causing no hemolysis (MHC)” value in [6] was determined as 62.5 µg/mL.
Take “Ac-KWKSFLKTFKSAKKTVLHTALKLISS-NH2 [listing 2 of 2 here]”: the MIC in series [1] stood at 31.3 µg/mL; in [2] it was 62.5 µg/mL; in series [3], 62.5 µg/mL; in [5], 31.3 µg/mL; in series [7], 15.6 µg/mL; in [8] it was 31.3 µg/mL.
With Ac-KWKSFAKTFKSAKKTVLHTAAKAISS-NH2, the MIC in series [1] is 500 µg/mL; in [2], above 500 µg/mL; in series [3], above 500 µg/mL; in [5] it was above 500 µg/mL; in series [7], above 500 µg/mL; in series [8] it was above 500 µg/mL. In [4], the Activity is 0.3. The “Maximal concentration causing no hemolysis (MHC)” value in series [6] came out at 1000 µg/mL.
Regarding “Ac-KWKSFAKTFKSAKKTVLHTALKAISS-NH2 [listing 1 of 2 here]”, the MIC was determined as 125 µg/mL in series [1]; 250 µg/mL in series [2]; 250 µg/mL in series [3]; 250 µg/mL in [5]; 125 µg/mL in [7]; 500 µg/mL in [8].
For the compound “Ac-KWKSFAKTFKSAKKTVLHTALKAISS-NH2 [listing 2 of 2 here]”, the Activity in series [4] is listed as 0.3. Besides, the “Maximal concentration causing no hemolysis (MHC)” value in series [6] is 1000 µg/mL.
With `CC[C@H](C)[C@H](NC(=O)[C@H](C)NC(=O)[C@H](CCCCN)NC(=O)[C@H](CC(C)C)NC(=O)[C@H](C)NC(=O)[C@@H](NC(=O)[C@H](Cc1c[nH]cn1)NC(=O)[C@H](CC(C)C)NC(=O)[C@@H](NC(=O)[C@@H](NC(=O)[C@H](CCCCN)NC(=O)[C@H](CCCCN)NC(=O)[C@H](CC(C)C)NC(=O)[C@H](CO)NC(=O)[C@H](CCCCN)NC(=O)[C@H](Cc1ccccc1)NC(=O)[C@@H](NC(=O)[C@H](CCCCN)NC(=O)[C@H](CC(C)C)NC(=O)[C@H](Cc1ccccc1)NC(=O)[C@H](CO)NC(=O)[C@H](CCCCN)NC(=O)[C@H](Cc1c[nH]c2ccccc12)NC(=O)[C@H](CCCCN)NC(C)=O)[C@@H](C)O)[C@@H](C)O)C(C)C)[C@@H](C)O)C(=O)N[C@@H](CO)C(=O)N[C@@H](CO)C(N)=O`, the MIC in [1] came out at 15.6 µg/mL (≈ 5.14 µM); in [2], 62.5 µg/mL (≈ 20.6 µM); in [3], 31.3 µg/mL (≈ 10.3 µM); in [5], 15.6 µg/mL (≈ 5.14 µM); in series [7], 15.6 µg/mL (≈ 5.14 µM); in [8], 31.3 µg/mL (≈ 10.3 µM). Besides, in series [4], the Activity is reported as 8. The “Maximal concentration causing no hemolysis (MHC)” value in series [6] is 31.3 µg/mL.

The record behind these values is ChEMBL document CHEMBL1145532, “Role of peptide hydrophobicity in the mechanism of action of alpha-helical antimicrobial peptides” (Antimicrob Agents Chemother, 2007).
